Measurements published in the EternaBench riboswitch data.

Tested on: MS2 coat protein
Test: apparent Kd, MS2 coat protein; higher = weaker binding; RNA-MaP array; FMN 200 µM where present
In short: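 Designs on Illumina sequencing-chip clusters, transcribed by stalled E. coli RNA polymerase, were exposed to SNAP-549-labelled MS2 coat protein in doubling steps from 0.7 or 1.5 nM up to 3 µM, without and then with constant ligand. The buffer held 100 mM Tris-HCl pH 7.5, 80 mM KCl, 4 mM MgCl2, BSA, DTT, yeast tRNA and Tween-20. Apparent Kd values are medians of filtered per-cluster binding-curve fits to green signal normalised to red-channel RNA signal and control-cluster median Fmax.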

[1] = designed as: ON switch for flavin mononucleotide, no ligand
[2] = ligand present: flavin mononucleotide, designed as: ON switch for flavin mononucleotide
[3] = designed as: OFF switch for flavin mononucleotide, no ligand
[4] = ligand present: flavin mononucleotide, designed as: OFF switch for flavin mononucleotide

Row | Sequence | apparent Kd [1] [nM] | apparent Kd [2] [nM] | apparent Kd [3] [nM] | apparent Kd [4] [nM]
1 | UUAAUUAAUUAAUUAUACAUGAGGAUCACCCAUGUAAGUGAUCAGGAUAUCAGCUCGAAUAGAGCUGAGAAGGGAUACAUGUAA | 199 | 111 |  | 
2 | UUAGCAACAUGAGGAUCACCCAUGUAGGAUAUCGCUAUUGUAAUCAUGAAACAUGAUUACAAUAGCGAGAAGGACAUAUGCUAG |  |  | 9.88 | 10.7
3 | GUAUGAGCGAUAGGAUAUACUGAGAUUGAAUGGGUAGAAGGAUUUCUUGUGGGAAAGACAUGAGGAUCACCCAUGUCGCGGACC | 299 | 176 |  | 
4 | UCCUCACAUGAGGAUCACCCAUGUUAGGAUAUCUCGGUGCCCUGCAGGCAGUGGCACCAGAGAAGGAACGUGCA |  |  | 21.2 | 22.1
5 | AUCAUGUAAGGAUAUCUGACAUGUGACUUCGGUCACUGUUCAGAGAAGGUACAUGAGGAUCACCCAUGUAGAAC |  |  | 76.7 | 78.6
6 | ACAUGAGGAUCACCCAUGUAUAGAUUUGAAUGUUAAGUUACGUAGGAUAUCGUGUUUAGUAUGAUCGAGAAGGACGAUCUGAUA | 25.8 | 20.8 |  | 
7 | GUACUGUAGUGAGGAUAUACGAGAUCGAUAGAUCGGCGAUCCAUAUAUACAUGAGGAUCACCCAUGUAGAAGGCACUUCAGUAC |  |  | 7.02 | 93.4
8 | ACAUGAGGAUCACCCAUGUUCACAUAGGAUAUUGAUUAUAUUGGAUAUAGAAUAUUUAUAAUACACAAGAAGGAUGCAAGAUGG | 16.4 | 13.5 |  | 
9 | AUCAUGUCAGGAUAUAUGACAUGGCUCUUCGGAGCAAGCUCAUAGAAGGGACAUGAGGAUCACCCAUGUAGAGC |  |  | 22.7 | 30.5
10 | AUUUUGUGAGGAUAUCAGGUGUGCUAGCGUACUGGUACAUCUGAGAAGGCACAUGAGGAUCACCCAUGUUUAUU |  |  | 26.6 | 60
11 | ACAUGAGGAUCACCCAUGUACAUGGGUAUUAUUGUUUGUUACUAGGAUAUGUAUUUGAAUUUACAACAGAAGGAGUAUUAAUGU |  |  | 1160 | 632
12 | AUUAUAUAGGAAGGAUAUAGAAUAUUAUUUUAACAUGAGGAUCACCCAUGUAACCUUAUGUGUAGCUAGAAGGUCCAUUUAUUA |  |  | 97.5 | 153
13 | UCAUUUUACACAGGAUAUACUCAUAUACAGUUGUUUGGCUCUUACAUGUUAGUAGAAGGGUGCAACAUGAGGAUCACCCAUGUA | 621 | 250 |  | 
14 | UAAAUACAUGAGGAUCACCCAUGUCAAAAGACAUGAGGAUAUGUACAGACUUCGGUCUGUACAGAAGGCAUGAAAA | 680 | 55.4 |  | 
15 | GAAUUAUUGAUCCAAUUUUACAACAUGAGGAUCACCCAUGUGCAGGAUAUCGUGUGUUUUAUAUUCGAGAAGGGCAUGAACUUU |  |  | 213 | 495
16 | AUUUAUGGCCAGAAGGACAUGAGGAUCACCCAUGUAGGAUAUGGACGAUUUUACUCGGCGGUUUGUUUAGGAAGCACCGGCGGU | 8 | 6.32 |  | 
17 | CGUGUCAUCGAGAAGGCCUCAACAUGAGGAUCACCCAUGUUGUAAUAUGGGAGGAUAUCGAUGAUACAGCUACGUUUCGUAGCC | 19.5 | 6.48 |  | 
18 | ACAAAGAGCCAAGGAUAUACGUCGUCGAGCCCUCCCGUAGUGGCCAGCACAUGAGGAUCACCCAUGUAGAAGGUGGCUGUAGUC |  |  | 20.1 | 38.5
19 | AGCAUGCUAGGAUAUACGGGACAUUAGGGUUCGUUGUAUGGACAUGAGGAUCACCCAUGUAGAAGGAGCGUGCA |  |  | 28 | 99.8
20 | CUGCCGUAGGAGAAGGACGGCGGGUUAUUUUUUUACAUGAGGAUCACCCAUGUAGGAUAUCCUACGUCAGGCAACCUACUACAG |  |  | 6.36 | 9.54
21 | UUAUGGUUCAAGAAGGAUGUAUUUGACUUGUACAUAGGAUAUUGUUAUAUUGUUAAUUAUUGUAACAUGAGGAUCACCCAUGUA | 7.84 | 7.77 |  | 

Row | Sequence | apparent Kd [1] [nM] | apparent Kd [2] [nM] | apparent Kd [3] [nM] | apparent Kd [4] [nM]
22 | GACCCAAAUGAGAAGGUGUGUAUAAAUUAUAUACAAGGAUAUCGGUCGAGCGUGUUGACAUGAGGAUCACCCAUGUUGUGGGUU | 57.1 | 25.7 |  | 
23 | UGGGCCUCGUGAGGAUAUACAUGAGGAUCACCCAUGUAAUAAAGUGAACGGAGGAAACUCCGAAUGUAGAAGGCACGAGGCUCA |  |  | 19.5 | 147
24 | CAUUUGUGAGGAUAUCAGGUGUGCUAGCGUACUGGUACAUCUGAGAAGGCACAUGAGGAUCACCCAUGUUCCUC |  |  | 50 | 312
25 | GUGGCAUACUGAGGAUAUUCAUAUAAUAAAUAAACAUGAGGAUCACCCAUGUGGCGAAAGCCUUGGGAGAAGGCAGAAUGCUAC | 521 | 46.7 |  | 
26 | UAAAAUUUACGAGGAUAUCCAAAGGUAGACAUAGGAGAAGGCGUACAUGAGGAUCACCCAUGUACCAAUAAAUGGGUUUCUCAA |  |  | 20.8 | 57.8
27 | UAUUUACAUGAGGAUCACCCAUGUUAGGAUAUGUUUCUAUCGUCGAAAGAUGAUAUUUGCAGAAGGGACUUUAU |  |  | 27.6 | 25.1
28 | GUAGAGUAGUGAGGAUAUACGAGUACGAUAGUACGGCGAUCCAUUAAUACAUGAGGAUCACCCAUGUAGAAGGCACUUCUCUAC |  |  | 6.6 | 84
29 | GAUUAACAUGAGGAUCACCCAUGUGAGGAUAUGGACUGGCUCACUUUUCGAUUCCCGUCUAGAAGGCGCAUUUU |  |  | 50.1 | 50.1
30 | UUACUUUUACAGAAGGUUUAAUAAUAUAUAAAAGAAGGAUAUGUAACAUGAGGAUCACCCAUGUUUCACCCACAUGAGGAUCAU |  |  | 11.5 | 9.79
31 | AAAAAGUGAGGAUAUACAUGAAAAAAAAAAAAAAAAAAAAAACAUGAGGAUCACCCAUGUAGAAGGCGCAAAAA |  |  | 55.1 | 45.7
32 | UUAACAUGAGGAUCACCCAUGUAUAGAUCGGUUAAUAGAAGUGAGGAUAUGCUUAAAAUAAGGUAGCAGAAGGCACUGGGUACU | 24.2 | 28.7 |  | 
33 | AGUCGGAGCAGAGGAUAUACAUGAGGAUCACCCAUGUAAUAAAGUGAAGACUGGAAACAGUCAAUGUAGAAGGCUGCUCCGACA |  |  | 27.2 | 210
34 | GGAGCCGGCACCGAGGAUAUUCAUAUUAAAACAUGAGGAUCACCCAUGUGGGCCAGAAGGCCUUGGGAGAAGGCGGAUCGGCUCG | 305 | 30 |  | 
35 | GGAGAACAUGAGGAUCACCCAUGUGGAUGGGCGCUAGGAUAUGCGAGAGGGUGAAGAGAAGCAGAAGGAGUGGAUA | 141 | 142 |  | 
36 | UACUUGUUAGGAUAUCUUACAUUUGCAUCAUAGCAACCAUUGGAGAAGGGACAUGAGGAUCACCCAUGUUUGGU |  |  | 42.3 | 43.8
37 | UUACUCAUGUAAGGAUAUGCAGCCGAAACGGCUGCAGAAGGUACUAAAAUACAUGAGGAUCACCCAUGUCUUUUUAUUUUAGAC | 197 | 129 |  | 
38 | ACGGUGGUCACAGGAUAUCCGGCCCGCGUGCCUGGAGAAGGGUGACUCAGAACCACAUGAGGAUCACCCAUGUGCCUUACCGUA | 52.6 | 23.9 |  | 
39 | UAUAUAUAGUAAGGAUAUGUAUAUAUUUUAUCAACAGAAGGUACUGACAUGAGGAUCACCCAUGUUUUAGUGUGGGCAUGUAGA |  |  | 68.7 | 70.8
40 | AUACUCAUGUAAGGAUAUGCAGCCGUUUCGGCUGCAGAAGGUACUAUAAUACAUGAGGAUCACCCAUGUCUAUAAAAUAAAGAC | 60.6 | 41.5 |  | 
41 | CUUCGUAUAGAGGAUAUAGGUUACCUCGGUAUCCUAGAAGGCUGUACAUGAGGAUCACCCAUGUACUUCAGAUC |  |  | 12.4 | 14.5
42 | GUGUAGAUAGGAUAUGCAUGAGUCUAGCGAAGCUAGGCUCUACAUGAGGAUCACCCAUGUAGAAGGGUCUACAC |  |  | 20.6 | 17.2
